Source: PubChem (The Scripps Research Institute Molecular Screening Center)
This is a sample that favours compounds with a hit; in the whole collection about 1.8% have one here.
CHRM4 PAM: CHRM4 positive allosteric modulation; P08173; activation, % at 3 µM; 360,000 tested, 0.4% active; AID 624126; CHO-K1 hM4/Gqi5, Fluo-8 calcium fluorescence, ACh EC20; 0% = ACh EC20, 100% = maximal ACh;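 active = activation above its plate's cutoff, the mean activation of sample wells plus 3 SD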
Target sequence (P08173 whole entry, looked up): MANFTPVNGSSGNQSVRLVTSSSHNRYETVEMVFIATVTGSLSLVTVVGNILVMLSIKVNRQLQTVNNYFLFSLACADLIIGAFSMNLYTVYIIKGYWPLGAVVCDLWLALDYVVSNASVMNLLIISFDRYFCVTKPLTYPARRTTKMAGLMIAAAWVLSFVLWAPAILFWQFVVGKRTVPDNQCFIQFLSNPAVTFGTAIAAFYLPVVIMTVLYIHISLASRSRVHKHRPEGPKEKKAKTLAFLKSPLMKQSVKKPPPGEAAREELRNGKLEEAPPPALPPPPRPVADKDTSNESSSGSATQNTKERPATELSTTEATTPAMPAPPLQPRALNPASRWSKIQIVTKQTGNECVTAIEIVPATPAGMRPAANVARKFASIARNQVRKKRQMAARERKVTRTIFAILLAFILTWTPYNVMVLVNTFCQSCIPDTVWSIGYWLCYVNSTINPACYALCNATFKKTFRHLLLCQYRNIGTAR
M4 antag: antagonists of human muscarinic M4 receptor (CHRM4); P08173; CHO-hM4 cells, ACh EC80, Fluo-8 calcium fluorescence; inhibition, % at 3 µM; 360,000 tested, 0.73% active; AID 624125;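 active = inhibition above its plate's cutoff, the mean inhibition of sample wells plus 3 SD, cut at about 27% in these data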;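 also: 0% = acetylcholine EC80 with DMSO and 100% = DMSO without agonist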
CHRM5 agonist: CHRM5 agonism in calcium assay | P08912 | CHO-K1 hM5 cells, Fluo-8 calcium fluorescence; 0% DMSO wells, 100% maximal acetylcholine response | activation, % at 3 µM | 360,000 tested, 0.19% active | AID 624037;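 active = activation above the run's mean over test compounds plus 3 SD, cut at about 23% in these data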;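 also: signal is peak over basal fluorescence ratio across the kinetic read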
CHRM5 antagonist: blocks acetylcholine activation of human M5 receptor; P08912; CHO-hM5 cells, Fluo-8 calcium fluorescence, ACh EC80; inhibition, % at 3 µM; 360,000 tested, 0.59% active;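 active = inhibition above a per-plate cutoff, the mean of that plate's test compounds plus 3 SD, cut at about 27% in these data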;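 also: 0% = acetylcholine EC80 with DMSO and 100% = DMSO without agonist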
M5 PAM: potentiates acetylcholine response at human M5 receptor. 360,000 tested, 0.3% active. CHO-K1 hM5, Fluo-8 calcium, ACh EC20 PAM; 0% = ACh EC20, 100% = ACh EC100. activation, % at 3 µM. AID 624038;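 active = activation above the run cutoff, the mean activation of all test compounds plus 3 SD, cut at about 18% in these data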
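system = human M5 receptor in CHO-K1 cells | compound = one concentration, 3 µM final (nominal) | schedule = Post-acetylcholine fluorescence recording 140 s | signal = Fluo-8 calcium dye fluorescence, kinetic read | benchmarks = low control EC20 acetylcholine (0%), high control EC100 acetylcholine (100%) | repeats = singlicate, one well per test compound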
M4 ag: CHRM4 agonism in calcium assay. P08173. CHO-K1 hM4/Gqi5, Fluo-8 calcium fluorescence; vehicle 0%, full acetylcholine response 100%. activation, % at 3 µM. 360,000 tested, 0.14% active. AID 624127;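 active = activation above the run mean over all test wells plus 3 SD, cut at about 32% in these data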;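 also: peak over basal fluorescence ratio per well then scaled between controls; 0% = DMSO wells and 100% = acetylcholine at EC100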
Numbers without * were called inactive; ! = a repeat was not active.

SMILES	CHRM4 PAM	M4 antag	CHRM5 agonist	CHRM5 antagonist	M5 PAM	M4 ag
CC1OC(CCc2cccc(Cl)c2)Cc2[nH][nH]c(=O)c21 (configuration not stated)	-1	4	3	6	1	2
CCNc1ccc2noc3c2c1C(=O)c1ccccc1-3	-22	24	37*	38*	-16	46*
CCn1c(C)nc2cc(C(=O)OC(C(F)(F)C(F)F)C(F)(F)C(F)F)ccc21	-22	25	5	39*	-15	15
Cc1ccccc1OCC(=O)NCCCNC(=O)c1ccccn1	16*	-15	-2	-3	4	1
CC1(C)Cc2c(sc3nc(N/N=C/c4ccccc4)[nH]c(=O)c23)CO1	9	1	9	24	25*	2
COc1ccc(NS(=O)(=O)c2ccc(C(=O)N3CCCCCC3)cc2)cc1	-6	-7	24*	11	-30	23
CC1(c2nnnn2Cc2ccccc2)CCC(=O)N1CCc1ccc(O)cc1 (configuration not stated)	10	3	8	-3	1	5
C[C@H](NC(=O)C1CCN(S(=O)(=O)c2ccccc2)CC1)C(=O)NCc1ccncc1	1	3	2	5	-2	0
COc1ccc(CCC(=O)O)c(C(CC(=O)O)C(=O)O)c1OS(=O)(=O)c1ccc(C)cc1 (configuration not stated)	5	0	0	-5	0	0
COc1ccc2nc(NC(=O)Nc3ccccc3)sc2c1	-18	43*	7	5	-13	18
O=C(Nc1cccc(C(F)(F)F)c1)C1CCN(S(=O)(=O)c2ccc(N3CCCC3=O)cc2)CC1	-7	22	2	37*	-14	17
CO/N=C/c1ccc(N2CCN(C(=O)c3ccc(Cl)cc3Cl)CC2)c([N+](=O)[O-])c1	-30	40*	18	23	-16	31
O=S(=O)(Nc1nc2ccccc2[nH]1)c1ccccc1	-20	19	-7	8	-18	0
c1ccc(-n2nnc3ccccc32)cc1	-15	81*	-2	25	-19	-1
COc1cccc(C(=O)NC(=S)Nc2ccc(N3CCCC3)cc2)c1	-10	-15	-5	7	-2	0
N/C(=N\OC(=O)Nc1cccc(C(F)(F)F)c1)c1ccno1	-7	10	0	27*	-17	7
COc1cccc(NC(=O)Nc2ccc3nc(C)c(C)nc3c2)c1	3	-2	0	-1	1	9
Cc1ccccc1NC(=O)C1C(=O)Nc2ccccc2C(=O)N1Cc1ccccc1 (configuration not stated)	-3	-4	3	-6	6	9
CC(=O)c1c(C)[nH]c(C(=O)O)c1C	-6	-1	-7	2	-4	1
COC1=CC(=O)OC(c2ccc(C(F)(F)F)cc2)C1 (configuration not stated)	0	-3	-1	-6	6	2
CC(C)[C@@H]1Cc2[nH]c(=O)[nH]c(=O)c2[C@H](C)O1	3	-3	0	-4	-8	1
Cn1cc(-c2csc(C(O)c3ccccc3)n2)cn1 (configuration not stated)	6	-1	1	7	0	1
Cc1ccc(S(=O)(=O)N(C)CC(=O)NCc2ccncc2)cc1	4	-3	-1	2	-2	0
CCc1cccc(CC)c1N1C(=O)COCC1=O	-3	-3	-1	6	-2	0
COc1cccc(CNC(=O)CCC2CCCN(C3CCOCC3)C2)c1 (configuration not stated)	3	8	-5	15	-6	0
SMILES	CHRM4 PAM	M4 antag	CHRM5 agonist	CHRM5 antagonist	M5 PAM	M4 ag
CCOc1ccccc1N(CC)C(=O)c1cc2c(s1)-c1ccccc1S(=O)(=O)C2	0	-8	-2	2	-6	0
COC(=O)C1(C(=O)OC)C[C@H](c2ccc(OC)cc2)N(Cc2ccccc2OC)[C@@H]1c1ccc(OC)cc1	4	-14	-1	-11	-6	1
COc1cc(C(O)c2nc(-c3ccncc3)cs2)ccc1F (configuration not stated)	-3	-7	8	5	-10	9
Cc1c(C)c2ccc(O)c(CN3CCCC3)c2oc1=O	8	1	-4	2	4	0
O=C(Nc1c(F)cccc1F)c1cnc(N2CCN(c3ccccn3)CC2)c2ccccc12	-15	4	0	14	-20	19
N#C/C(=C/c1ccncc1)c1nc2ccccc2s1	-12	25	26*	30*	-15	21
CCn1c(=O)c([N+](=O)[O-])c(N2CCOCC2)c2ccccc21	3	4	-2	-4	7	0
Cc1ccc(C(=O)c2sc3nc4c(cc3c2N)CCC4)cc1	21*	-6	-1	-4	5	1
CCOC(=O)C(=CN=C(N)Nc1nc2ccccc2o1)C(=O)OCC	20*	-2	-2	-6	-4	0
Cn1c(N)c(C(=O)/C=C/c2ccccc2)c(=O)[nH]c1=O	0	-4	-8	47*	-19	0
Cc1ccc(NC(=O)c2nc(S(=O)(=O)Cc3ccccc3C)ncc2Cl)cc1C	-8	36*	-5	4	0	5
c1cncc(CNc2ncnc3sccc23)c1	-1	2	0	11	-9	5
CC(Oc1ccc(Br)cc1)C(=O)Nc1ccc(S(=O)(=O)NC2=NCCCCC2)cc1 (configuration not stated)	-5	-4	29*	18	-10	39*
CCOc1ccc(C(=O)Nc2ccc(N3CCN(C(C)=O)CC3)cc2)cc1[N+](=O)[O-]	-3	-2	1	4	-3	3
CCCCN1/C(=C/c2ccc3ccccc3[n+]2CC)Sc2ccccc21	-4	21	16	39*	-14	22
O=C(Cc1cc(=O)[nH][nH]1)N/N=C/C(Cl)=C/c1ccccc1	35*!	-3	-1	0	-1	0
